ChEMBL document CHEMBL4396883, “Discovery of CDK5 Inhibitors through Structure-Guided Approach” (ACS Med Chem Lett, 2019)
Active and inactive are the calls of the source. No cut-off for these calls is given here.

What was measured:
[1] = target: Cyclin-dependent kinase 5 (Homo sapiens) (UniProt Q00535); assay: Inhibition of CDK5 in human MV4-11 cells assessed as increase in p27KIP1 level at 5 to 10 uM measured after 24 hrs incubation by Western blot analysis; assay type: cell-based
Procedure, shortened: (§1)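 Cells treated for 24 h; lysates immunoblotted for pAkt (S473), pRB (S780), cyclin D1, p27KIP1, and cleaved caspase 3 and 7 (MOLM-13); at least two independent repeats.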

[2] = target: Cyclin-dependent kinase 5 (Homo sapiens) (UniProt Q00535); assay: Inhibition of CDK5 in human MOLM13 cells assessed as increase in p27KIP1 level at 5 to 10 uM measured after 24 hrs incubation by Western blot analysis; assay type: cell-based; procedure, shortened: as §1
[3] = target: Cyclin-dependent kinase 5 (Homo sapiens) (UniProt Q00535); assay: Inhibition of CDK5 in human MV4-11 cells assessed as decrease in cyclin D1 level at 5 to 10 uM measured after 24 hrs incubation by Western blot analysis; assay type: cell-based; procedure, shortened: as §1
[4] = target: CDK2/Cyclin A2 (Homo sapiens) (UniProt P24941+P20248); assay: Inhibition of recombinant full length N-terminal GST tagged human CDK2/CyclinA expressed in baculovirus infected sf9 cells using histone H1 as substrate at 10 uM measured after 30 mins in presence of ATP by ADP-Glo kinase assay relative to control
[5] = target: Cyclin-dependent kinase 5/CDK5 activator 1 (Homo sapiens, UniProt Q00535+Q15078); assay: Inhibition of recombinant full length N-terminal GST tagged human CDK5/p25 expressed in baculovirus infected sf9 cells using histone H1 as substrate at 10 uM measured after 60 mins in presence of ATP by ADP-Glo kinase assay relative to control
CDK2/Cyclin A2 = CDK2/Cyclin A2 (Homo sapiens, UniProt P24941); assay: Inhibition of recombinant full length N-terminal GST tagged human CDK2/CyclinA expressed in baculovirus infected sf9 cells using histone H1 as substrate measured after 30 mins in presence of ATP by ADP-Glo kinase assay
Procedure, shortened: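 CDK2/cyclin A kinase inhibition; Ki values from the average of at least two experiments.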

[6] = target: Cyclin-dependent kinase 5/CDK5 activator 1 (Homo sapiens, UniProt Q00535); assay: Inhibition of recombinant full length N-terminal GST tagged human CDK5/p25 expressed in baculovirus infected sf9 cells using histone H1 as substrate measured after 60 mins in presence of ATP by ADP-Glo kinase assay; assay type: cell-based
[7] = target: Cyclin-dependent kinase 4/cyclin D1 (Homo sapiens, UniProt P11802); assay: Inhibition of human recombinant N-terminal GST-tagged CDK4 (S4-E303 residues)/Cyclin D1 (Q4-I295 residues) expressed in sf9 cells using RB-CTF as substrate incubated for 90 mins in presence of ATP by ADP-Glo kinase assay
CDK9/cyclin T1 = CDK9/cyclin T1 (Homo sapiens, UniProt P50750); assay: Inhibition of human recombinant full length N-terminal GST His6 fused CDK9 (M1 to F372 residues/ N-terminal His6 tagged Cyclin T1 (M1 to K726 residues) expressed in sf9 cells using RBER-IRStide as substrate incubated for 90 mins in presence of ATP by ADP-Glo kinase assay
[8] = target: Cyclin-dependent kinase 2/cyclin E1 (Homo sapiens, UniProt P24941); assay: Inhibition of CDK2/Cyclin E (unknown origin) incubated for 30 to 120 mins in presence of ATP by ADP-Glo kinase assay; assay type: protein-complex assay
MV4-11 = assay: Antiproliferative activity against human MV4-11 cells assessed as growth inhibition measured after 72 hrs by resazurin assay; assay type: functional; settings: MV4-11, 72 h
Procedure, shortened: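 Leukemia cells exposed to compound for 72 h; viability read by resazurin reduction. GI50 (concentration giving 50% inhibition of proliferation) reported as mean ± SD of three independent experiments.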

[9] = target: Receptor-type tyrosine-protein kinase FLT3 (Homo sapiens, UniProt P36888, ITD); assay: Inhibition of human recombinant full length GST-fused/His-tagged FLT3 ITD mutant expressed in Sf9 cells using poly (Glu,Tyr) as substrate incubated for 80 mins in presence of ATP by ADP-Glo kinase assay
MOLM-13 [10] = assay: Induction of apoptosis in human MOLM13 cells assessed as early apoptotic cells at 2.5 uM measured after 24 hrs by Annexin V-FITC/PI staining based flow cytometry (reference value: 3.38%); assay type: functional
MOLM-13 [11] = assay: Induction of apoptosis in human MOLM13 cells assessed as late apoptotic cells at 2.5 uM measured after 24 hrs by Annexin V-FITC/PI staining based flow cytometry (reference value: 1.94%); assay type: functional
MOLM-13 [12] = assay: Induction of apoptosis in human MOLM13 cells assessed as late apoptotic cells at 10 uM measured after 24 hrs by Annexin V-FITC/PI staining based flow cytometry (reference value: 1.94%); assay type: functional
[13] = target: Cyclin-dependent kinase 5 (Homo sapiens) (UniProt Q00535); assay: Inhibition of CDK5 in human MOLM13 cells assessed as increase in caspase3/7 activity at 2.5 to 10 uM measured after 24 hrs by caspase-3/7 glo assay; assay type: cell-based
Procedure, shortened: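 MOLM-13 cells treated 24 h; caspase-3/7 activity measured with […]; at least two independent experiments, values given as mean.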

[14] = target: Cyclin-dependent kinase 5 (Homo sapiens) (UniProt Q00535); assay: Inhibition of CDK5 in human MOLM13 cells assessed as decrease in phosphorylated RB protein level at 5 to 10 uM measured after 24 hrs incubation by Western blot analysis; assay type: cell-based; procedure, shortened: as §1
[15] = target: Cyclin-dependent kinase 5 (Homo sapiens) (UniProt Q00535); assay: Inhibition of CDK5 in human MV4-11 cells assessed as decrease in phosphorylated Akt protein level at 5 to 10 uM measured after 24 hrs incubation by Western blot analysis; assay type: cell-based; procedure, shortened: as §1
[16] = target: Cyclin-dependent kinase 5 (Homo sapiens) (UniProt Q00535); assay: Inhibition of CDK5 in human MV4-11 cells assessed as decrease in phosphorylated RB protein level at 5 to 10 uM measured after 24 hrs incubation by Western blot analysis; assay type: cell-based; procedure, shortened: as §1
[17] = target: Cyclin-dependent kinase 5 (Homo sapiens) (UniProt Q00535); assay: Inhibition of CDK5 in human MV4-11 cells assessed as decrease in FAK phosphorylation at S732 measured after 24 hrs by Western blot analysis; assay type: cell-based
Procedure, shortened: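 MV4-11 AML cells incubated 24 h with compound across a concentration series; cellular CDK5 activity followed by Western blot of FAK phosphorylation at Ser732.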

[18] = target: Cyclin-dependent kinase 5 (Homo sapiens) (UniProt Q00535); assay: Inhibition of CDK5 in human MOLM13 cells assessed as increase in cleaved caspase 3 level at 5 to 10 uM measured after 24 hrs by western blot analysis; assay type: cell-based; procedure, shortened: as §1
[19] = target: Cyclin-dependent kinase 5 (Homo sapiens) (UniProt Q00535); assay: Inhibition of CDK5 in human MOLM13 cells assessed as increase in cleaved caspase 7 level at 5 to 10 uM measured after 24 hrs by western blot analysis; assay type: cell-based; procedure, shortened: as §1
[20] = target: Cyclin-dependent kinase 5 (Homo sapiens) (UniProt Q00535); assay: Inhibition of CDK5 in human MOLM13 cells assessed as decrease in p21CIP1 level at 5 to 10 uM measured after 24 hrs by western blot analysis; assay type: cell-based
[21] = target: Cyclin-dependent kinase 5 (Homo sapiens) (UniProt Q00535); assay: Inhibition of CDK5 in human MV4-11 cells assessed as FAK phosphorylation at S732 at 5 to 10 uM measured after 24 hrs by Western blot analysis
MOLM-13 (Homo sapiens) = assay: Cell cycle arrest in human MOLM-13 cells assessed as accumulation at sub G1 phase at 10 uM measured after 24 hrs by propidium iodide staining based flow cytometry analysis

Sequence of Cyclin-dependent kinase 5 (Homo sapiens) (Q00535 whole entry, looked up): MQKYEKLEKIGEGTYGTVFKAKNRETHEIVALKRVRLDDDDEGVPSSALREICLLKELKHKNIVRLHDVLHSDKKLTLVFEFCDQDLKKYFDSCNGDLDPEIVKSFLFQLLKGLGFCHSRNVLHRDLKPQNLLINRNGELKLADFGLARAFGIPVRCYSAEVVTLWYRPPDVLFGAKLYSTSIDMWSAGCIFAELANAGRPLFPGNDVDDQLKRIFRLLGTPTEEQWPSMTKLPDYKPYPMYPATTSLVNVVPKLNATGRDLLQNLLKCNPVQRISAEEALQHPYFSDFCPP
Sequence of Receptor-type tyrosine-protein kinase FLT3 (P36888 whole entry, looked up, stated change not applied, the tested form may be a part): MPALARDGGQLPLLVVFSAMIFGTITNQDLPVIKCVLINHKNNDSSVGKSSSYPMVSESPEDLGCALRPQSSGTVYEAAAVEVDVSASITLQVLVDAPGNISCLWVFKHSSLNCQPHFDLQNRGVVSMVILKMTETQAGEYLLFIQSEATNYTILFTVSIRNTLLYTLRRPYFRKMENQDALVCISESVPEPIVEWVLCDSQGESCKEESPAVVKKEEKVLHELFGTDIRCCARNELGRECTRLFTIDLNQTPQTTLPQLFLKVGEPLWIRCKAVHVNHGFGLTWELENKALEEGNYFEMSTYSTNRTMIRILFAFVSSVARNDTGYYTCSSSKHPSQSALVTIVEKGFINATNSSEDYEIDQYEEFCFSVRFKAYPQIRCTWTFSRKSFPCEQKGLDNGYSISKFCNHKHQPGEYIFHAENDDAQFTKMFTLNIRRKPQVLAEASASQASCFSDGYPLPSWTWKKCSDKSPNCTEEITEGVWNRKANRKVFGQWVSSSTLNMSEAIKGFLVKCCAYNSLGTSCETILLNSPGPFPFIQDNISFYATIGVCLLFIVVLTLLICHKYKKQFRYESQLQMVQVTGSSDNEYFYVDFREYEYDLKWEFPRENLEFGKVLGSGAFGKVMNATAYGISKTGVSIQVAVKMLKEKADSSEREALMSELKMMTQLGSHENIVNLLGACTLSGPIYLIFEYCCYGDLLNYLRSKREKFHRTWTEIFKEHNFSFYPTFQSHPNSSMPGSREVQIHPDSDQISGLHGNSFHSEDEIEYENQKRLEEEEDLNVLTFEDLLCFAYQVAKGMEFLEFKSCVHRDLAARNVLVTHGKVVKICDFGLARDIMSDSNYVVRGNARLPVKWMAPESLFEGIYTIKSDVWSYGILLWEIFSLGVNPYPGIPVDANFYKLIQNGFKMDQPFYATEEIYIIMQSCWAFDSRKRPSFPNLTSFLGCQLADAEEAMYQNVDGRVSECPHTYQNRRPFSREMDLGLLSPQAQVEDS
Sequence of CDK9/cyclin T1 (O60563 whole entry, the tested form may be a part): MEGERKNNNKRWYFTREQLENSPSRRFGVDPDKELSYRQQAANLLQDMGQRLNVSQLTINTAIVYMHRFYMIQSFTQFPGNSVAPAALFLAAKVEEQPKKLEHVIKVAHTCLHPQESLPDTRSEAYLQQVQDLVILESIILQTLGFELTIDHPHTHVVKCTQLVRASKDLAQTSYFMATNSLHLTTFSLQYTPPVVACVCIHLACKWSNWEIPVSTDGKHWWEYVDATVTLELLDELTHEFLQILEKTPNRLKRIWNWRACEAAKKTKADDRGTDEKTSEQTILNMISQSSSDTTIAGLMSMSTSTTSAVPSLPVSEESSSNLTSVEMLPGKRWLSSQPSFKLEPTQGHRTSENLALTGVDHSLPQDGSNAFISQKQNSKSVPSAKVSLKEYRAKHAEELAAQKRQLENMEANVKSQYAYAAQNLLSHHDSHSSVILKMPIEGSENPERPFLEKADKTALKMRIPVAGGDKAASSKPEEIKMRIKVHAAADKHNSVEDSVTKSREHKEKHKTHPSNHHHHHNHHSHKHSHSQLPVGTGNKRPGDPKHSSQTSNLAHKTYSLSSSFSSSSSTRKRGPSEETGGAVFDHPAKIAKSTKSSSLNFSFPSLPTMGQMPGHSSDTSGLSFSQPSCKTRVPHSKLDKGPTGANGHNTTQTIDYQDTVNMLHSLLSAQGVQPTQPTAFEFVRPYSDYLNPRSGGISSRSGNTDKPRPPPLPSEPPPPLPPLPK
Sequence of CDK9/cyclin T1 (P50750 whole entry, the tested form may be a part): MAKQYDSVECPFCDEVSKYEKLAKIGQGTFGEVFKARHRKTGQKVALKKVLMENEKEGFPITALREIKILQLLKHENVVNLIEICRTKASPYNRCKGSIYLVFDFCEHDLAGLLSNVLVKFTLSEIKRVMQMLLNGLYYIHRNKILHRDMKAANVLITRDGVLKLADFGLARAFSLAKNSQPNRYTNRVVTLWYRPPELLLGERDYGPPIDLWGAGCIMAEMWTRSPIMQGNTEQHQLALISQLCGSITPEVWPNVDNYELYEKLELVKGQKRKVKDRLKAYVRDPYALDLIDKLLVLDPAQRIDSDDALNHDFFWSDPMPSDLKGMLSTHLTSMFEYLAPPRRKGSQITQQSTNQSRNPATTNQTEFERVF
Sequence of Cyclin-dependent kinase 5/CDK5 activator 1 (Homo sapiens, UniProt Q00535+Q15078) (Q00535 whole entry): as the sequence (Q00535 whole entry, looked up) above
Sequence of Cyclin-dependent kinase 5/CDK5 activator 1 (Homo sapiens, UniProt Q00535+Q15078) (Q15078 99-307 partner limits assumed): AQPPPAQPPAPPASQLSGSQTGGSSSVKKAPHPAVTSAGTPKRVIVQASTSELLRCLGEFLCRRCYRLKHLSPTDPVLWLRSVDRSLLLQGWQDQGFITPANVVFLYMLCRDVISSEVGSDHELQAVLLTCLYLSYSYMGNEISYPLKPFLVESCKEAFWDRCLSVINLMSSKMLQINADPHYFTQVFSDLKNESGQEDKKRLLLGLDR
Sequence of Cyclin-dependent kinase 5/CDK5 activator 1 (Homo sapiens, UniProt Q00535) (Q00535 whole entry, the tested form may be a part): as the sequence (Q00535 whole entry, looked up) above
Sequence of Cyclin-dependent kinase 5/CDK5 activator 1 (Homo sapiens, UniProt Q00535) (Q15078 whole entry, further chain, the tested form may be a part): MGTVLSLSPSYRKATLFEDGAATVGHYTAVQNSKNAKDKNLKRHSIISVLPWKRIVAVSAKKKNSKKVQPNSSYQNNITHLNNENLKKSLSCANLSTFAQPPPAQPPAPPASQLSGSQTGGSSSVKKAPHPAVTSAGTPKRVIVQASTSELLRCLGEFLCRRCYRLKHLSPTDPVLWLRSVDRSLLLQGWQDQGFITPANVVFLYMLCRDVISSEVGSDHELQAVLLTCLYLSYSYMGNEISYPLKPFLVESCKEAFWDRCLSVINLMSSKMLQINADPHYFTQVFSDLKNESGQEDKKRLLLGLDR
Sequence of Cyclin-dependent kinase 4/cyclin D1 (P11802 whole entry, the tested form may be a part): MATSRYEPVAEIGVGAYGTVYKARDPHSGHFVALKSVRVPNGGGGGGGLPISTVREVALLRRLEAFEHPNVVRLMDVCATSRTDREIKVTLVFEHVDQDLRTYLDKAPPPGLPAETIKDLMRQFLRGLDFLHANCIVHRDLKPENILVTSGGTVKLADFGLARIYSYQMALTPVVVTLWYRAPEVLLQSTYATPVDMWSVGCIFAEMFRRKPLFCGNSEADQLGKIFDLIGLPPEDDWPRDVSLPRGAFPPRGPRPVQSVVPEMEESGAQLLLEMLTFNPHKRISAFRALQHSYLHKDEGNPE
Sequence of Cyclin-dependent kinase 4/cyclin D1 (P24385 whole entry, further chain, the tested form may be a part): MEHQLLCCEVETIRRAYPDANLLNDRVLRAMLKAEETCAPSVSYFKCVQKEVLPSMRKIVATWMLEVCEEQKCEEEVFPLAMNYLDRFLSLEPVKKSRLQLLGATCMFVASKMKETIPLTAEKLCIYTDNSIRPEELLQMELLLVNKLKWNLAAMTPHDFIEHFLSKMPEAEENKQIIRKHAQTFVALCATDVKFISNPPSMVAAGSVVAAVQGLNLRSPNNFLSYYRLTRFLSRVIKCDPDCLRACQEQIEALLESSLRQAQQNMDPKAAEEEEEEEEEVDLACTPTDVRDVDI

Activity [1]	Activity [2]	inhibition [3]	inhibition [4] [%]	inhibition [5] [%]	Ki (CDK2/Cyclin A2) [nM]	Ki [6] [nM]	Ki [7] [nM]	Ki (CDK9/cyclin T1) [nM]	Ki [8] [nM]	GI50 (MV4-11) [nM]	IC50 [9] [nM]	Activity [13]	inhibition [14]	inhibition [15]	inhibition [16]	inhibition [17]	SMILES	Activity (MOLM-13 [10]) [%]	Activity (MOLM-13 [11]) [%]	Activity (MOLM-13 [12]) [%]	also measured
Active	Active	Active	72	87	3320	800	> 5000	> 5000	> 5000	3290	> 10000	Active	Active	Active	Active	Dose-dependent effect	Cc1cccc(Nc2ncc3c(n2)CCCC3)c1	8.31	2.68	7.92	Activity [18]: Active; Activity [19]: Active; inhibition [20]: Active; inhibition [21]: inactive; Activity (MOLM-13 (Homo sapiens)): Active
Active	Active	Active	95	98	270	160	> 5000	1000	1000	2550	1480	Active	Active	Active	Active	Dose-dependent effect	NS(=O)(=O)c1cccc(Nc2ncc3c(n2)CCCC3)c1	10.05	3.43	6.16	Activity [18]: Active; Activity [19]: Active; inhibition [20]: Active; inhibition [21]: inactive; Activity (MOLM-13 (Homo sapiens)): Active
